Laboratory results as given in ChEMBL document CHEMBL3102735, “Enhancing the pharmacodynamic profile of a class of selective COX-2 inhibiting nitric oxide donors” (Bioorg Med Chem, 2014).
Values after ≈ are worked out from the molar mass of the structure shown.

What was measured:
[1] = tested on: Rattus norvegicus; assay: Volume of distribution at steady state in Wistar rat at 10 mg/kg, iv by LC-MS/MS analysis; assay type: ADME, organism-based; parameters: dose 10 mg/kg, route intravenous; settings: in vivo
[2] = Metabolic stability in Sprague-Dawley rat plasma assessed as compound remaining after 120 mins by LC-MS/MS analysis; assay type: ADME, cell-free; settings: read-out: Stability
Summary of the method: (§1)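 Compound (12 µL of 1 mM DMSO solution into 588 µL medium) incubated in PBS pH 7.4, pepsin-free SGF pH 1.5, or EDTA rat plasma. Aliquots taken at 0, 30, 60, 120 min and quenched with ice-cold acetonitrile containing internal standard; parent remaining as percent.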

[3] = tested on: Thoracic aorta; assay: Ex vivo vasorelaxant activity in Wistar rat endothelium thoracic aortic ring assessed as reduction of KCl-induced contraction; assay type: functional, tissue-based
Summary of the method: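 Endothelium-denuded thoracic aortic rings from male Wistar rats (250–350 g) in oxygenated Tyrode-type buffer at 37 °C, isometric tension recording. Rings precontracted with 30 mM KCl, then 3-fold increasing compound concentrations (1 nM–10 µM) added, also with 1 µM ODQ preincubated. Emax as % of KCl tone; pIC50; mean ± SE of 6–10 experiments.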

[4] = Stability of the compound in simulated gastric fluid assessed as compound remaining at pH 1.5 after 60 mins by LC-MS/MS analysis; assay type: physicochemical; settings: read-out: Stability
Summary of the method: (§2)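 1 mM DMSO stock added to 0.01 M PBS (pH 7.4) or 0.05 M simulated gastric fluid without pepsin (pH 1.5 with HCl); incubated in hybridisation oven; aliquots at 0, 30, 60, 120 min quenched with ice-cold acetonitrile containing internal standard; parent remaining (%) measured.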

[5] = tested on: Mus musculus; assay: Antihyperalgesic activity in Swiss albino mouse assessed as reduction in carrageenan-induced inflammation at 20 mg/kg, po after 60 mins relative to control; assay type: functional; parameters: scale not given: the % may be the effect or the level left
[6] = tested on: Mus musculus; assay: Analgesic activity in Swiss albino mouse assessed as reduction of acetic acid-induced writhing at 20 mg/kg, po measured every 10 mins after 5 mins of administration relative to control; assay type: functional; parameters: scale not given: the % may be the effect or the level left
Summary of the method: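 Male Swiss albino mice (23–25 g), compound given orally in CMC vehicle; writhing induced by 0.6% acetic acid (10 mL/kg) ip. Stretching movements counted for 10 min, starting 5 min after administration; percent reduction versus CMC-treated animals.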

[7] = tested on: Mus musculus; assay: Antihyperalgesic activity in Swiss albino mouse assessed as reduction in carrageenan-induced inflammation at 20 mg/kg, po after 30 mins relative to control; assay type: functional; parameters: scale not given: the % may be the effect or the level left
[8] = tested on: Rattus norvegicus; assay: Drug metabolism in Wistar rat plasma assessed as 2-(1-(4-fluorophenyl)-2-methyl-5-(4-(methylsulfonyl)phenyl)-1H-pyrrol-3-yl)-N-(2-hydroxyethyl)acetamide metabolite at 10 mg/kg, iv up to 6 hrs by LC-MS/MS analysis; assay type: ADME, organism-based; parameters: dose 10 mg/kg, route intravenous; settings: in vivo
Summary of the method: (§3)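 Male Han Wistar rats, three per route, single 10 mg/kg/5 mL dose iv or po in 5% DMSO, 5% Cremophor EL, 0.1% Tween 80 in 150 mM phosphate buffer pH 7. Jugular-vein blood sampled, plasma methanol-precipitated, parent and hydroxy metabolite quantified by LC–MS/MS in positive ESI MRM mode (LLOQ 1–15 ng/mL).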

[9] = tested on: Liver; assay: Induction of nitric oxide production in Wistar rat liver homogenate assessed as NOx level at 1 mM; assay type: functional, tissue-based; settings: TDE = time-dependent effect
[10] = tested on: Liver; assay: Induction of nitric oxide production in Wistar rat liver homogenate assessed as nitrate level at 1 mM; assay type: functional, tissue-based; settings: TDE = time-dependent effect
[11] = tested on: Liver; assay: Induction of nitric oxide production in Wistar rat liver homogenate assessed as nitrite level at 1 mM after 1 to 150 mins; assay type: functional, tissue-based
[12] = tested on: Liver; assay: Induction of nitric oxide production in Wistar rat liver homogenate assessed as nitrite level at 1 mM; assay type: functional, tissue-based; settings: TDE = time-dependent effect
[13] = target: T1, Prostaglandin G/H synthase 2 (Mus musculus) (UniProt Q05769); assay: Inhibition of LPS-induced COX-2 in mouse J774 cells using arachidonic acid as substrate assessed as inhibition of prostaglandin E2 production at 10 uM preincubated for 15 mins followed by substrate addition measured after 30 mins by RIA; assay type: cell-based
T1 sequence (whole entry): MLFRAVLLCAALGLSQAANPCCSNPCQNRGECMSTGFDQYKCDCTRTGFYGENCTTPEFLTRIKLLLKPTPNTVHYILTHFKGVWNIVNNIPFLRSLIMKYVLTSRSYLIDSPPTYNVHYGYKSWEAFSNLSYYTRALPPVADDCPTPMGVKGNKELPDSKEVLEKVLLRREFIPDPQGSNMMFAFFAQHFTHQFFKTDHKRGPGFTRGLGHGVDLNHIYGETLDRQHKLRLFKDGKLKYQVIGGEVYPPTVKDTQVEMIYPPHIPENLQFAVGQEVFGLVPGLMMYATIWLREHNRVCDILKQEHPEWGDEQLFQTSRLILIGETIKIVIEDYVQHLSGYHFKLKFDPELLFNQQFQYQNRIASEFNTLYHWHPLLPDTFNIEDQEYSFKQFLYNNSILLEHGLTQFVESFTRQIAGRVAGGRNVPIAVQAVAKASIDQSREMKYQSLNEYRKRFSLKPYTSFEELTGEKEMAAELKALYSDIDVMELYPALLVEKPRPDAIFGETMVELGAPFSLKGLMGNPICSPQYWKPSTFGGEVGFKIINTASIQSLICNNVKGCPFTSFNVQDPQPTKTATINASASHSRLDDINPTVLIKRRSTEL

[14] = Metabolic stability in Sprague-Dawley rat plasma assessed as compound remaining after 60 mins by LC-MS/MS analysis; assay type: ADME, cell-free; settings: read-out: Stability; summary of the method: as §1
[15] = Clearance in Wistar rat at 10 mg/kg, iv by LC-MS/MS analysis; assay type: ADME, organism-based; parameters: dose 10 mg/kg, route intravenous; settings: in vivo; summary of the method: as §3
[16] = tested on: J774; assay: Selectivity index, ratio of IC50 for COX-1 to IC50 for COX-2 in mouse J774 cells; assay type: cell-based
Summary of the method: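 J774 macrophages stimulated 24 h with E. coli LPS (10 µg/mL) to induce COX-2, with or without compound (0.01–10 µM); supernatant PGE2 by RIA. Triplicate wells, three experiments, percent inhibition versus control, IC50 by sigmoidal fit; selectivity as COX-1/COX-2 IC50 ratio.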

[17] = Stability of the compound in simulated gastric fluid assessed as compound remaining at pH 1.5 after 30 mins by LC-MS/MS analysis; assay type: physicochemical; settings: read-out: Stability; summary of the method: as §2
[18] = Solubility of the compound in simulated gastric fluid at pH 1.5 after 90 mins by HPLC analysis; assay type: ADME
Summary of the method: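 DMSO stock (20 mM) diluted 2 µL into 198 µL PBS 0.01 M pH 7.4 or pepsin-free SGF 0.05 M pH 1.5, duplicate wells, shaken 90 min at 300 rpm. Filtrates analysed by HPLC with photodiode-array detection against seven-point standards (1–200 µM).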

[19] = Stability of the compound in phosphate buffer saline assessed as compound remaining at pH 7.4 after 120 mins by LC-MS/MS analysis; assay type: physicochemical; settings: read-out: Stability; summary of the method: as §1
[20] = Stability of the compound in phosphate buffer saline assessed as compound remaining at pH 7.4 after 30 mins by LC-MS/MS analysis; assay type: physicochemical; settings: read-out: Stability; summary of the method: as §2
[21] = tested on: Mus musculus; assay: Antihyperalgesic activity in Swiss albino mouse assessed as reduction in carrageenan-induced inflammation at 20 mg/kg, po after 90 mins relative to control; assay type: functional; parameters: scale not given: the % may be the effect or the level left
[22] = tested on: Mus musculus; assay: Antihyperalgesic activity in Swiss albino mouse assessed as reduction in carrageenan-induced inflammation at 40 mg/kg, po after 90 mins relative to control; assay type: functional; parameters: scale not given: the % may be the effect or the level left

Vdss [1]: 367 mL
remaining at 2 h [2]: 100%
IC50 [3]: 4.9 µM
remaining at 1 h [4]: 100%
Drug metabolism [8]: Active
inhibition [13]: 100%
remaining at 1 h [14]: 100%
clearance [15]: 10 mL/min
remaining at 0.5 h [17]: 100%
solubility at 1.5 h [18]: 147 µM (≈ 69.9 µg/mL)
remaining at 2 h [19]: 100%
remaining at 0.5 h [20]: 100%
Structure (SMILES): Cc1c(CC(=O)NCCO[N+](=O)[O-])cc(-c2ccc(S(C)(=O)=O)cc2)n1-c1ccc(F)cc1
Activity [5]: 30%
Activity [6]: 77%
Activity [7]: 28%
Activity [9]: tde
Activity [10]: tde
Activity [11]: 27 µM
Activity [12]: tde
Ratio IC50 [16]: > 42
Activity [21]: 20%
Activity [22]: 29%
